The results in this text go back to ChEMBL document CHEMBL4665761, “Optimizing the Benefit/Risk of Acetyl-CoA Carboxylase Inhibitors through Liver Targeting” (J Med Chem, 2020).

What is called solubility is the concentration that dissolves in the medium under given conditions. The Cmax is the highest concentration seen after dosing. For orientation: Kp means tissue or fluid exposure divided by exposure in the circulation. The term Tmax denotes the time at which the peak concentration occurs. As a reminder, the AUC(0-t) is exposure summed from dosing to a finite time, without extrapolation to infinity. As a reminder, the bioavailability is dose-corrected exposure relative to a reference, in per cent. The half-life is how long it takes for the measured level to halve.

Series [1] in a line: Aqueous solubility of compound at pH 6.5 using tris(hydroxymethyl)aminomethane (tris) salt form of compound. Format: physicochemical. The note with it: buffer.
A short description of series [2]: Cmax in cynomolgus monkey plasma at 5 mg/kg, po tris(hydroxymethyl)aminomethane (tris) salt form of compound and measured up to 24 hrs by LC/MS-MS analysis. The class given is ADME, organism-based, Macaca fascicularis. On the set-up: route oral, dose 5 mg/kg, time <=24. In a few lines:
(§1)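 Cynomolgus monkeys dosed 1 mg/kg IV as the tris salt in 2% N-methylpyrrolidone/98% sulfobutylether-β-cyclodextrin (12.5%) in 50 mM TRIS, pH 8.0, or PO as the tris salt. Plasma was analysed by LC-MS/MS, n = 2. CL = IV dose/AUC; Vss = dose/(AUC × elimination rate constant); Cmax taken from observed data.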

Series [3] can be described thus: Aqueous solubility of compound at pH 7.4 using tris(hydroxymethyl)aminomethane (tris) salt form of compound. The note with it: buffer. Format: physicochemical.
The nature of series [4]: Ratio of drug uptake in cynomolgus monkey liver to plasma at 1 mg/kg, iv tris(hydroxymethyl)aminomethane (tris) salt form of compound after 6 hrs by LC/MS-MS analysis. The class given is ADME, organism-based, Macaca fascicularis. Particulars: liver and plasma. The method, boiled down:
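Cynomolgus monkeys (n = 2) given 1 mg/kg IV as the tris salt in 2% N-methylpyrrolidone/98% sulfobutylether-β-cyclodextrin (12.5%) in 50 mM TRIS pH 8.0. Liver and plasma taken 6 h post-dose.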

The nature of series [5]: Aqueous solubility of compound at pH 1.2 using tris(hydroxymethyl)aminomethane (tris) salt form of compound. The note with it: buffer. The class given is physicochemical.
Series [6] can be described thus: Tmax in Wistar-Hannover rat plasma at 5 mg/kg, po tris(hydroxymethyl)aminomethane (tris) salt form of compound and measured up to 24 hrs by LC/MS-MS analysis. Format: ADME, organism-based. The method, boiled down: (§2)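 Plasma concentration–time data, n = 2, averaged. Cmax and Tmax read directly from the data. AUC0–24 by the linear trapezoidal rule. F calculated as dose-normalized AUC PO/IV.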

Series [7] can be described thus: Drug uptake in cynomolgus monkey liver at 1 mg/kg, iv tris(hydroxymethyl)aminomethane (tris) salt form of compound after 6 hrs by LC/MS-MS analysis. The note with it: read-out: Drug uptake. The class given is ADME, organism-based, Macaca fascicularis. The method, boiled down: (§3)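 Monkeys, n = 2, given 1 mg/kg IV as the tris salt in 2% N-methylpyrrolidone/98% sulfobutylether-β-cyclodextrin (12.5%) in 50 mM TRIS, pH 8.0. Plasma and liver concentrations were taken 6 h post-dose.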

Series [8] can be described thus: AUC (0 to 24 hrs) in Wistar-Hannover rat plasma at 5 mg/kg, po tris(hydroxymethyl)aminomethane (tris) salt form of compound and measured up to 24 hrs by LC/MS-MS analysis. Also noted: route oral, dose 5 mg/kg, time <=24. The class given is ADME, organism-based. The method, boiled down: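 Male Wistar-Hannover rats (240–350 g), housed singly after 1 week of acclimation, were dosed orally. AUC0–24 came from plasma concentration–time data by the linear trapezoidal rule, averaged for n = 2. Lower detection limit was 1 ng/mL.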

Series [9] can be described thus: Oral bioavailability in cynomolgus monkey plasma at 5 mg/kg using tris(hydroxymethyl)aminomethane (tris) salt form of compound and measured up to 24 hrs by LC/MS-MS analysis. The class given is ADME, organism-based, Macaca fascicularis. In a few lines: as §2
A short description of series [10]: Tmax in cynomolgus monkey plasma at 5 mg/kg, po tris(hydroxymethyl)aminomethane (tris) salt form of compound and measured up to 24 hrs by LC/MS-MS analysis. The class given is ADME, organism-based, Macaca fascicularis. The method, boiled down: as §2
The nature of series [11]: Oral bioavailability in Wistar-Hannover rat plasma at 5 mg/kg tris(hydroxymethyl)aminomethane (tris) salt form of compound and measured up to 24 hrs by LC/MS-MS analysis. Format: ADME, organism-based. In a few lines:
as §2

Series [12] in a line: Ratio of drug uptake in cynomolgus monkey unbound liver to plasma concentration at 1 mg/kg, iv tris(hydroxymethyl)aminomethane (tris) salt form of compound after 6 hrs by LC/MS-MS analysis. The class given is ADME, organism-based, Macaca fascicularis. The note with it: other tissue. The method, boiled down:
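Cynomolgus monkeys (n = 2) given a single IV dose as tris salt in 2% N-methylpyrrolidone / 98% sulfobutylether-betacyclodextrin (12.5%) in 50 mM TRIS buffer, pH 8.0. Plasma and liver sampled 6 h post-dose. Total concentrations converted to unbound using equilibrium-dialysis fu in plasma and liver. Ratio taken as mean free liver over free plasma concentration.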

The nature of series [13]: Half life in Wistar-Hannover rat plasma at 5 mg/kg, po tris(hydroxymethyl)aminomethane (tris) salt form of compound and measured up to 24 hrs by LC/MS-MS analysis. Format: ADME, organism-based.
Series [14] can be described thus: AUC (0 to 24 hrs) in cynomolgus monkey plasma at 5 mg/kg, po tris(hydroxymethyl)aminomethane (tris) salt form of compound and measured up to 24 hrs by LC/MS-MS analysis. Format: ADME, organism-based, Macaca fascicularis. Also noted: route oral, dose 5 mg/kg, time <=24. The method, boiled down:
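Cynomolgus monkeys received an oral dose. AUC0–24 came from plasma concentration–time data by the linear trapezoidal rule, averaged for n = 2.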

A short description of series [15]: Cmax in Wistar-Hannover rat plasma at 5 mg/kg, po tris(hydroxymethyl)aminomethane (tris) salt form of compound and measured up to 24 hrs by LC/MS-MS analysis. The class given is ADME, organism-based. Also noted: route oral, dose 5 mg/kg, time <=24.
The nature of series [16]: Drug uptake in cynomolgus monkey assessed as plasma concentration at 1 mg/kg, iv tris(hydroxymethyl)aminomethane (tris) salt form of compound after 6 hrs by LC/MS-MS analysis. Format: ADME, organism-based, Macaca fascicularis. The method, boiled down: as §3
A short description of series [17]: Half life in cynomolgus monkey plasma at 5 mg/kg, po tris(hydroxymethyl)aminomethane (tris) salt form of compound and measured up to 24 hrs by LC/MS-MS analysis. The class given is ADME, organism-based, Macaca fascicularis. The method, boiled down: as §1

Take `COc1cc(C(=O)N2CCC3(CC2)CC(=O)c2c(cnn2C(C)C)C3)cc(-c2ccc(C(=O)O)cc2)n1.NC(CO)(CO)CO` [CLESACOSTAT TROMETHAMINE]: the solubility in series [1] was found to be 3.98 mM; in [3], 4.77 mM; in series [5], 1.32 mM. The maximum concentration (Cmax) in series [2] was determined as 5.78 µg/mL; in [15], 0.39 µg/mL. Besides, the Kp at 6 h in series [4] was found to be 15. The results for the Tmax in series [6] and in series [10] were 0.54 h and 1.13 h, respectively. Also, the figures for the concentration at 6 h in series [7] and in series [16] were 1.3 µg/mL and 0.088 µg/mL, respectively. The AUC(0-t) was 2.49 µg·h/mL in series [8] and 36.2 µg·h/mL in series [14]. For the same compound, the figures for the bioavailability in series [9] and in series [11] were 52% and 48%, respectively. In addition, in series [12], the Ratio stood at 230. Further, the half-life in series [13] is 5.6 h; in [17], 11 h.
